# According to ChEMBL document CHEMBL1123394, “Systematic synthesis and biological evaluation of alpha- and beta-D-xylofuranosyl nucleosides of the five naturally occurring bases in nucleic acids and related analogues” (J Med Chem, 1986):
# Test system: Vero
# Test: Concentration required for microscopically detectable alteration of the normal cell morphology in Vero B cells.
# Type: functional
# Conditions: Chlorocebus sabaeus
# How it was run: (§1)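 Host-cell morphology inspected microscopically for detectable alteration, with compounds in growth medium at up to 200 or 400 μg/mL.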
row,Compound,MCC [µg/mL]
1,Nc1ccn([C@@H]2O[C@H](CO)[C@H](O)[C@H]2O)c(=O)n1,> 200

# Test system: not listed separately
# Test: Concentration required to reduce RNA synthesis in primary rabbit kidney cells using [3H-5]-Urd incorporation
# Type: functional
# Conditions: Oryctolagus cuniculus, read-out: ID50 (the source's name)
# How it was run: (§2)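 Primary rabbit kidney cells with compounds in growth medium at 100, 10, or 1 μg/mL or less. Cell number and incorporation of [3H-methyl]dThd (DNA), [3H-5]Urd (RNA) or [3H2-4,5]leucine (protein) measured. ID50 taken as the dose giving 50% reduction in cell number or in DNA, RNA or protein synthesis.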
row,Compound,IC50 [µg/mL]
1,Nc1ccn([C@@H]2O[C@H](CO)[C@H](O)[C@H]2O)c(=O)n1,60

# Test system: Mus musculus
# Test: Toxicity of compound against mice was determined at a concentration of 100 mg/kg
# Type: organism-based
# Parameters: dose 100 mg/kg
# Conditions: in vivo
# How it was run: (§3)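 Swiss mice (20-24 g) received a single intraperitoneal dose of 100-2,000 mg/kg. Compound was suspended in distilled water containing 0.2 g Tween 80 and 0.2 g (carboxymethyl)cellulose per 100 mL. Mice were followed for 14 days for acute toxicity.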
row,Compound,No. of dead mice
1,Nc1ccn([C@@H]2O[C@H](CO)[C@H](O)[C@H]2O)c(=O)n1,0

# Test system: Vero
# Test: Antiviral activity was measured against Parainfluenza virus-3 in african green monkey kidney (Vero B) cells.
# Type: functional
# Conditions: Chlorocebus sabaeus
# How it was run: (§4)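 Inhibition of virus-induced cytopathogenicity scored in cell culture monolayers. Test compounds dissolved in growth medium at 100, 10, or 1 μg/mL or less.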
row,Compound,MCC [µg/mL]
1,Nc1ccn([C@@H]2O[C@H](CO)[C@H](O)[C@H]2O)c(=O)n1,> 100

# Test system: WI-38
# Test: Concentration required for microscopically detectable alteration of the normal cell morphology in Wi-38 cells.
# Type: functional
# Conditions: Homo sapiens
# How it was run: as §1
row,Compound,MCC [µg/mL]
1,Nc1ccn([C@@H]2O[C@H](CO)[C@H](O)[C@H]2O)c(=O)n1,400

# Test system: not listed separately
# Test: Number of living cells on the proliferation of mouse myeloma cells SP2 was measured at concentration 100 ug/mL at 96 h.
# Type: functional
# Conditions: not given
# How it was run: (§5)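 Mouse myeloma SP2 cells seeded at 123 × 10^3 cells and exposed to compound at 1, 10 or 100 μg/mL in growth medium. Living cells counted at 0, 48 and 96 h alongside untreated controls.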
row,Compound,No. of living cells
1,Nc1ccn([C@@H]2O[C@H](CO)[C@H](O)[C@H]2O)c(=O)n1,0

# Test system: Mus musculus
# Test: Toxicity of compound against mice was determined at a concentration of 2000 mg/kg
# Type: organism-based
# Parameters: dose 2000 mg/kg
# Conditions: in vivo
# How it was run: as §3
row,Compound,No. of dead mice
1,Nc1ccn([C@@H]2O[C@H](CO)[C@H](O)[C@H]2O)c(=O)n1,1

# Test system: WI-38
# Test: Antiviral activity was measured against Rhino virus-9 in human diploid (WI-38) cells.
# Type: functional
# Conditions: not given
# How it was run: as §4
row,Compound,MCC [µg/mL]
1,Nc1ccn([C@@H]2O[C@H](CO)[C@H](O)[C@H]2O)c(=O)n1,> 400

# Test system: not listed separately
# Test: Antiviral activity was measured against Herpes simplex virus (HSV-1 KOS) in rabbit kidney cells.
# Type: functional
# Conditions: Oryctolagus cuniculus
# How it was run: (§6)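 Inhibition of virus-induced cytopathogenicity in cell culture. Compounds were dissolved in growth medium at 100, 10 or 1 μg/mL or less.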
row,Compound,MCC [µg/mL]
1,Nc1ccn([C@@H]2O[C@H](CO)[C@H](O)[C@H]2O)c(=O)n1,20

# Test system: Mus musculus
# Test: Toxicity of compound against mice was determined at a concentration of 750 mg/kg
# Type: organism-based
# Parameters: dose 750 mg/kg
# Conditions: in vivo
# How it was run: as §3
row,Compound,No. of dead mice
1,Nc1ccn([C@@H]2O[C@H](CO)[C@H](O)[C@H]2O)c(=O)n1,0

# Test system: Vero
# Test: Antiviral activity was measured against Reo virus-1 in african green monkey kidney (Vero B) cells.
# Type: functional
# Conditions: Chlorocebus sabaeus
# How it was run: as §4
row,Compound,MCC [µg/mL]
1,Nc1ccn([C@@H]2O[C@H](CO)[C@H](O)[C@H]2O)c(=O)n1,> 100

# Test system: not listed separately
# Test: Antiviral activity was measured against Herpes simplex virus (HSV-2 G) in rabbit kidney cells.
# Type: functional
# Conditions: Oryctolagus cuniculus
# How it was run: as §4
row,Compound,MCC [µg/mL]
1,Nc1ccn([C@@H]2O[C@H](CO)[C@H](O)[C@H]2O)c(=O)n1,20

# Test system: not listed separately
# Test: Concentration required for microscopically detectable alteration of the normal cell morphology in PRK cells.
# Type: functional
# Conditions: Oryctolagus cuniculus
# How it was run: as §1
row,Compound,MCC [µg/mL]
1,Nc1ccn([C@@H]2O[C@H](CO)[C@H](O)[C@H]2O)c(=O)n1,> 200

# Test system: Mus musculus
# Test: Efficacy expressed as number of surviving mice infected with herpetic encephalitis at dose of 150 mg/kg
# Type: functional
# Conditions: not given
# How it was run: (§7)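 Young mice (10 g) were inoculated intracerebrally with 0.03 mL of herpes simplex virus suspension containing ca. 4 CCID50. Compound was given at 75 or 150 mg/kg per day as two daily intraperitoneal injections for 4 days. Read-out was the number of surviving mice.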
row,Compound,Efficacy [mg/kg]
1,Nc1ccn([C@@H]2O[C@H](CO)[C@H](O)[C@H]2O)c(=O)n1,2

# Test system: WI-38
# Test: Antiviral activity was measured against Rhino virus-1A in human diploid (WI-38) cells.
# Type: functional
# Conditions: not given
# How it was run: as §4
row,Compound,MCC [µg/mL]
1,Nc1ccn([C@@H]2O[C@H](CO)[C@H](O)[C@H]2O)c(=O)n1,> 400

# Test system: not listed separately
# Test: Number of living cells on the proliferation of mouse myeloma cells SP2 was measured at concentration 100 ug/mL at 48 hr.
# Type: functional
# Conditions: not given
# How it was run: as §5
row,Compound,No. of living cells
1,Nc1ccn([C@@H]2O[C@H](CO)[C@H](O)[C@H]2O)c(=O)n1,0.056

# Test system: Vero
# Test: Antiviral activity was measured against forest virus in african green monkey kidney (Vero B) cells.
# Type: functional
# Conditions: Chlorocebus sabaeus
# How it was run: as §4
row,Compound,MCC [µg/mL]
1,Nc1ccn([C@@H]2O[C@H](CO)[C@H](O)[C@H]2O)c(=O)n1,> 200

# Species: Mus musculus
# Test: Efficacy expressed as number of surviving mice infected with herpetic encephalitis at dose of 75 mg.kg
# Type: functional
# Conditions: not given
# How it was run: as §7
row,Compound,Efficacy [mg/kg]
1,Nc1ccn([C@@H]2O[C@H](CO)[C@H](O)[C@H]2O)c(=O)n1,1

# Test system: not listed separately
# Test: Antiviral activity was measured against Vesicular stomatitis virus in rabbit kidney cells.
# Type: functional
# Conditions: Oryctolagus cuniculus
# How it was run: as §6
row,Compound,MCC [µg/mL]
1,Nc1ccn([C@@H]2O[C@H](CO)[C@H](O)[C@H]2O)c(=O)n1,> 100

# Test system: Mus musculus
# Test: Toxicity of compound against mice was determined at a concentration of 1200 mg/kg
# Type: organism-based
# Parameters: dose 1200 mg/kg
# Conditions: in vivo
# How it was run: as §3
row,Compound,No. of dead mice
1,Nc1ccn([C@@H]2O[C@H](CO)[C@H](O)[C@H]2O)c(=O)n1,0

# Test system: HeLa
# Test: Concentration required for microscopically detectable alteration of the normal cell morphology in HeLa cells.
# Type: functional
# Conditions: Homo sapiens
# How it was run: as §1
row,Compound,MCC [µg/mL]
1,Nc1ccn([C@@H]2O[C@H](CO)[C@H](O)[C@H]2O)c(=O)n1,200

# Test system: not listed separately
# Test: Dose required to reduce primary rabbit kidney cell growth
# Type: functional
# Conditions: Oryctolagus cuniculus, read-out: ID50 (the source's name)
# How it was run: as §2
row,Compound,IC50 [µg/mL]
1,Nc1ccn([C@@H]2O[C@H](CO)[C@H](O)[C@H]2O)c(=O)n1,72

# Test system: Vero
# Test: Antiviral activity was measured against Sindbis virus in african green monkey kidney (Vero B) cells.
# Type: functional
# Conditions: Chlorocebus sabaeus
# How it was run: as §4
row,Compound,MCC [µg/mL]
1,Nc1ccn([C@@H]2O[C@H](CO)[C@H](O)[C@H]2O)c(=O)n1,> 40

# Test system: Vero
# Test: Antiviral activity was measured against Coxsackie virus B4 in african green monkey kidney (Vero B) cells.
# Type: functional
# Conditions: Chlorocebus sabaeus
# How it was run: as §4
row,Compound,MCC [µg/mL]
1,Nc1ccn([C@@H]2O[C@H](CO)[C@H](O)[C@H]2O)c(=O)n1,> 100

# Test system: not listed separately
# Test: Antiviral activity was measured against Vaccinia virus in rabbit kidney cells.
# Type: functional
# Conditions: Oryctolagus cuniculus
# How it was run: as §6
row,Compound,MCC [µg/mL]
1,Nc1ccn([C@@H]2O[C@H](CO)[C@H](O)[C@H]2O)c(=O)n1,20

# Test system: Mus musculus
# Test: Toxicity of compound against mice was determined at a concentration of 250 mg/kg
# Type: organism-based
# Parameters: dose 250 mg/kg
# Conditions: in vivo
# How it was run: as §3
row,Compound,No. of dead mice
1,Nc1ccn([C@@H]2O[C@H](CO)[C@H](O)[C@H]2O)c(=O)n1,0

# Test system: Mus musculus
# Test: Efficacy expressed as number of surviving mice infected with herpetic encephalitis at dose of 0 mg/kg
# Type: functional
# Conditions: not given
row,Compound,Efficacy [mg/kg]
1,Nc1ccn([C@@H]2O[C@H](CO)[C@H](O)[C@H]2O)c(=O)n1,0

# Test system: not listed separately
# Test: Concentration required to reduce DNA synthesis in primary rabbit kidney cells using [3H-Methyl]-dThd incorporation
# Type: functional
# Conditions: Oryctolagus cuniculus, read-out: ID50 (the source's name)
# How it was run: as §2
row,Compound,IC50 [µg/mL]
1,Nc1ccn([C@@H]2O[C@H](CO)[C@H](O)[C@H]2O)c(=O)n1,84

# Test system: HeLa
# Test: Antiviral activity was measured against Coxsackie virus B4 in HeLa cells.
# Type: functional
# Conditions: Homo sapiens
# How it was run: as §6
row,Compound,MCC [µg/mL]
1,Nc1ccn([C@@H]2O[C@H](CO)[C@H](O)[C@H]2O)c(=O)n1,> 100
